Results reported in ChEMBL document CHEMBL4680175, “Sulfonamide-based ring-fused analogues for CAN508 as novel carbonic anhydrase inhibitors endowed with antitumor activity: Design, synthesis, and in vitro biological evaluation” (Eur J Med Chem, 2020).
Each block holds one compound with its values, some of them ahead of it. The source made the active and inactive calls. The calls are words filed in the database; no cut-off is given here.

Experiments:
Carbonic anhydrase 1 = Carbonic anhydrase 1 (Homo sapiens, UniProt P00915); assay: Inhibition of recombinant human carbonic anhydrase 1 preincubated with enzyme for 15 mins by phenol red dye based stopped flow CO2 hydrase assay
Carbonic anhydrase 1, sequence (P00915 whole entry): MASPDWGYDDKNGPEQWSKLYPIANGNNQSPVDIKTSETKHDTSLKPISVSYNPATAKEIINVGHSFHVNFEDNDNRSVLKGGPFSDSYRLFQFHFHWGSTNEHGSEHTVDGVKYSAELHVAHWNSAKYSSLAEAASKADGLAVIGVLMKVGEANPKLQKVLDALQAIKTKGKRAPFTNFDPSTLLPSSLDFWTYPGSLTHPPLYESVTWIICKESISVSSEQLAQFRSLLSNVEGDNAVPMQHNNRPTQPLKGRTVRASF

Carbonic anhydrase 9 = Carbonic anhydrase 9 (Homo sapiens, UniProt Q16790); assay: Inhibition of recombinant human carbonic anhydrase 9 preincubated with enzyme for 15 mins by phenol red dye based stopped flow CO2 hydrase assay
Carbonic anhydrase 12 = Carbonic anhydrase 12 (Homo sapiens, UniProt O43570); assay: Inhibition of recombinant human carbonic anhydrase 12 preincubated with enzyme for 15 mins by phenol red dye based stopped flow CO2 hydrase assay
Carbonic anhydrase 12, sequence (O43570 whole entry): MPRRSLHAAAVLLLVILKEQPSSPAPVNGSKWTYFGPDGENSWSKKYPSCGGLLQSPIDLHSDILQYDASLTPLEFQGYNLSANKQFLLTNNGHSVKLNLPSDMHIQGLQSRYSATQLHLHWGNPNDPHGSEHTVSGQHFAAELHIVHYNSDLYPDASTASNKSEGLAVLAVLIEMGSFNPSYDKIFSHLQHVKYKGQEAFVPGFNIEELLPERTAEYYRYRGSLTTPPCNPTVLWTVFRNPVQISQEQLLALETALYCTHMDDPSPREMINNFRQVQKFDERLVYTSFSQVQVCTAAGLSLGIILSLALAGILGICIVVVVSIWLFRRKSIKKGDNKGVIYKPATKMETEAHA

[1] = target: Cyclin-dependent kinase 2/cyclin E1 (Homo sapiens, UniProt P24941); assay: Inhibition of CDK2/cyclin E (unknown origin) expressed in baculovirus infected Sf21 insect cells using histone H1 as substrate in presence of [gamma33P]ATP
CDK9/cyclin T1 = CDK9/cyclin T1 (Homo sapiens, UniProt P50750); assay: Inhibition of human full-length N-terminal GST/His6-tagged CDK9 (1 to 372 residues)/His6-tagged Cyclin-T1 (1 to 726 residues) expressed in sf9 cells using (YSPTSPS)2KK peptide as substrate in presence of [gamma33P]ATP
CDK9/cyclin T1, sequence (O60563 whole entry, the tested form may be a part): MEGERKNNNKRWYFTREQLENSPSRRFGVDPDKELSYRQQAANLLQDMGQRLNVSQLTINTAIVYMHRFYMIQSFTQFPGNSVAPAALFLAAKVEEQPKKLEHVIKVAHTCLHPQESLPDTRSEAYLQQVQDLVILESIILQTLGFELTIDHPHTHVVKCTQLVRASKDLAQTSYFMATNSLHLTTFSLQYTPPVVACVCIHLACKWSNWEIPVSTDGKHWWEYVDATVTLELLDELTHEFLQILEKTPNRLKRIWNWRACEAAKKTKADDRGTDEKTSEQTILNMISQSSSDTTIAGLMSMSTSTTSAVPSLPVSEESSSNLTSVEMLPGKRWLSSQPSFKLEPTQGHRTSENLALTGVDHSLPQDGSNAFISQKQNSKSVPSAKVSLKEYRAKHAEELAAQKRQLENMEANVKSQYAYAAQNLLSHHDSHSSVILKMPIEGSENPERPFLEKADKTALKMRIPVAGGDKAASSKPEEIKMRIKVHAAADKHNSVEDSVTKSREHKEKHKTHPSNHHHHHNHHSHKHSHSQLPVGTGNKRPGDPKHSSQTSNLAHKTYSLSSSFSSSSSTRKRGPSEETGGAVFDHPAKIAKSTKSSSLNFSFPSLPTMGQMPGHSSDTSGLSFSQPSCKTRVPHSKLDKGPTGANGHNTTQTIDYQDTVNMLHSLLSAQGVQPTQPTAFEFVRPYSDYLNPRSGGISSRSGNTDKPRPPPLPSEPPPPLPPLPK
CDK9/cyclin T1, sequence (P50750 whole entry, the tested form may be a part): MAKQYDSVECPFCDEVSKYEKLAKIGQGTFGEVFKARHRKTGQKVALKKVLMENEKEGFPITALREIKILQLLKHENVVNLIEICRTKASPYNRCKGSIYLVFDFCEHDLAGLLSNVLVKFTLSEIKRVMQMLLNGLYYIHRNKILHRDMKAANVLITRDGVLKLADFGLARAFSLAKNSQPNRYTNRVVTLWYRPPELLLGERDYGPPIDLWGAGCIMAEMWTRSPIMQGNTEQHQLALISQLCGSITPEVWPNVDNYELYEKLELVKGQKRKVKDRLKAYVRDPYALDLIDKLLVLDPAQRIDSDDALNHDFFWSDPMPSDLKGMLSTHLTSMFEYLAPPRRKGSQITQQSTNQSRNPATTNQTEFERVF

K562 = assay: Antitumor activity against human K562 cells assessed as cell growth inhibition at 10 uM incubated for 48 hrs by sulforhodamine B assay; assay type: functional; details: read-out: GI
Method in brief: (§1)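 NCI Drug Evaluation Branch protocol: primary single-dose screen at 10 μM across a 57-line human cancer panel. Drug exposure is 48 h. Cell growth and viability are read by sulforhodamine B assay. Data are given as a mean graph of percent growth of treated cells and reported as percentage growth inhibition (GI%).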

MOLT-4 = assay: Antitumor activity against human MOLT4 cells assessed as cell growth inhibition at 10 uM incubated for 48 hrs by sulforhodamine B assay; assay type: functional; details: read-out: GI; method in brief: as §1
RPMI-8226 = assay: Antitumor activity against human RPMI8226 cells assessed as cell growth inhibition at 10 uM incubated for 48 hrs by sulforhodamine B assay; assay type: functional; details: read-out: GI; method in brief: as §1
HOP-62 = assay: Antitumor activity against human HOP62 cells assessed as cell growth inhibition at 10 uM incubated for 48 hrs by sulforhodamine B assay; assay type: functional; details: read-out: GI; method in brief: as §1
HOP-92 = assay: Antitumor activity against human HOP92 cells assessed as cell growth inhibition at 10 uM incubated for 48 hrs by sulforhodamine B assay; assay type: functional; details: read-out: GI; method in brief: as §1
NCI-H322M = assay: Antitumor activity against human NCI-H322M cells assessed as cell growth inhibition at 10 uM incubated for 48 hrs by sulforhodamine B assay; assay type: functional; details: read-out: GI; method in brief: as §1
NCI-H460 = assay: Antitumor activity against human NCI-H460 cells assessed as cell growth inhibition at 10 uM incubated for 48 hrs by sulforhodamine B assay; assay type: functional; details: read-out: GI; method in brief: as §1
NCI-H522 = assay: Antitumor activity against human NCI-H522 cells assessed as cell growth inhibition at 10 uM incubated for 48 hrs by sulforhodamine B assay; assay type: functional; details: read-out: GI; method in brief: as §1
HCT-116 = assay: Antitumor activity against human HCT116 cells assessed as cell growth inhibition at 10 uM incubated for 48 hrs by sulforhodamine B assay; assay type: functional; details: read-out: GI; method in brief: as §1
KM12 = assay: Antitumor activity against human KM12 cells assessed as cell growth inhibition at 10 uM incubated for 48 hrs by sulforhodamine B assay; assay type: functional; details: read-out: GI; method in brief: as §1
SF-268 = assay: Antitumor activity against human SF268 cells assessed as cell growth inhibition at 10 uM incubated for 48 hrs by sulforhodamine B assay; assay type: functional; details: read-out: GI; method in brief: as §1
SF-539 = assay: Antitumor activity against human SF539 cells assessed as cell growth inhibition at 10 uM incubated for 48 hrs by sulforhodamine B assay; assay type: functional; details: read-out: GI; method in brief: as §1
SNB-75 = assay: Antitumor activity against human SNB-75 cells assessed as cell growth inhibition at 10 uM incubated for 48 hrs by sulforhodamine B assay; assay type: functional; details: read-out: GI
Method in brief: (§2)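 NCI one-dose screen: 57-cell-line panel exposed at 10 μM for 48 h, Drug Evaluation Branch protocol. Growth and viability read by sulforhodamine B; data given as percent growth inhibition from the mean-graph of percent growth of treated cells.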

U-251 = assay: Antitumor activity against human U251 cells assessed as cell growth inhibition at 10 uM incubated for 48 hrs by sulforhodamine B assay; assay type: functional; details: read-out: GI; method in brief: as §2
LOX IMVI = assay: Antitumor activity against human LOX IMVI cells assessed as cell growth inhibition at 10 uM incubated for 48 hrs by sulforhodamine B assay; assay type: functional; details: read-out: GI; method in brief: as §1
Malme-3M = assay: Antitumor activity against human MALME-3M cells assessed as cell growth inhibition at 10 uM incubated for 48 hrs by sulforhodamine B assay; assay type: functional; details: read-out: GI; method in brief: as §1
CAKI-1 = assay: Antitumor activity against human CAKI-1 cells assessed as cell growth inhibition at 10 uM incubated for 48 hrs by sulforhodamine B assay; assay type: functional; details: read-out: GI; method in brief: as §1
SK-MEL-2 = assay: Antitumor activity against human SK-MEL-2 cells assessed as cell growth inhibition at 10 uM incubated for 48 hrs by sulforhodamine B assay; assay type: functional; details: read-out: GI; method in brief: as §1
SK-MEL-5 = assay: Antitumor activity against human SK-MEL-5 cells assessed as cell growth inhibition at 10 uM incubated for 48 hrs by sulforhodamine B assay; assay type: functional; details: read-out: GI; method in brief: as §1
IGROV-1 = assay: Antitumor activity against human IGROV1 cells assessed as cell growth inhibition at 10 uM incubated for 48 hrs by sulforhodamine B assay; assay type: functional; details: read-out: GI; method in brief: as §1
OVCAR-3 = assay: Antitumor activity against human OVCAR-3 cells assessed as cell growth inhibition at 10 uM incubated for 48 hrs by sulforhodamine B assay; assay type: functional; details: read-out: GI; method in brief: as §1
OVCAR-8 = assay: Antitumor activity against human OVCAR-8 cells assessed as cell growth inhibition at 10 uM incubated for 48 hrs by sulforhodamine B assay; assay type: functional; details: read-out: GI; method in brief: as §1
PC-3 = assay: Antitumor activity against human PC-3 cells assessed as cell growth inhibition at 10 uM incubated for 48 hrs by sulforhodamine B assay; assay type: functional; details: read-out: GI; method in brief: as §1
RXF 393 = assay: Antitumor activity against human RXF 393 cells assessed as cell growth inhibition at 10 uM incubated for 48 hrs by sulforhodamine B assay; assay type: functional; details: read-out: GI; method in brief: as §1
SN12C = assay: Antitumor activity against human SN12C cells assessed as cell growth inhibition at 10 uM incubated for 48 hrs by sulforhodamine B assay; assay type: functional; details: read-out: GI; method in brief: as §1
MCF7 = assay: Antitumor activity against human MCF7 cells assessed as cell growth inhibition at 10 uM incubated for 48 hrs by sulforhodamine B assay; assay type: functional; details: read-out: GI; method in brief: as §1
MDA-MB-231 = assay: Antitumor activity against human MDA-MB-231/ATCC cells assessed as cell growth inhibition at 10 uM incubated for 48 hrs by sulforhodamine B assay; assay type: functional; details: read-out: GI; method in brief: as §1
Hs-578T = assay: Antitumor activity against human HS 578T cells assessed as cell growth inhibition at 10 uM incubated for 48 hrs by sulforhodamine B assay; assay type: functional; details: read-out: GI; method in brief: as §1
BT-549 = assay: Antitumor activity against human BT-549 cells assessed as cell growth inhibition at 10 uM incubated for 48 hrs by sulforhodamine B assay; assay type: functional; details: read-out: GI; method in brief: as §1
T47D = assay: Antitumor activity against human T-47D cells assessed as cell growth inhibition at 10 uM incubated for 48 hrs by sulforhodamine B assay; assay type: functional; details: read-out: GI; method in brief: as §2
MDA-MB-468 = assay: Antitumor activity against human MDA-MB-468 cells assessed as cell growth inhibition at 10 uM incubated for 48 hrs by sulforhodamine B assay; assay type: functional; details: read-out: GI; method in brief: as §1
NCI/ADR-RES = assay: Antitumor activity against human NCI/ADR-RES cells assessed as cell growth inhibition at 10 uM incubated for 48 hrs by sulforhodamine B assay; assay type: functional, cell-based; method in brief: as §1
NCI-H226 = assay: Antitumor activity against human NCI-H226 assessed as cell growth inhibition at 10 uM incubated for 48 hrs by sulforhodamine B assay; assay type: functional; details: read-out: GI; method in brief: as §1

SMILES: Nc1nn2cc(-c3ccc(Br)cc3)[nH]c2c1/N=N/c1ccc(S(N)(=O)=O)cc1
Ki (Carbonic anhydrase 1): 1590 nM | Ki (Carbonic anhydrase 9): 44.9 nM | Ki (Carbonic anhydrase 12): 52.8 nM | IC50 [1]: > 12.5 µM | IC50 (CDK9/cyclin T1): > 12.5 µM | inhibition of growth at 10 µM (K562): 38% | inhibition of growth at 10 µM (MOLT-4): 42% | inhibition of growth at 10 µM (RPMI-8226): 55% | inhibition of growth at 10 µM (HOP-62): 37% | inhibition of growth at 10 µM (HOP-92): 29% | inhibition of growth at 10 µM (NCI-H322M): 65% | inhibition of growth at 10 µM (NCI-H460): 62% | inhibition of growth at 10 µM (NCI-H522): 55% | inhibition of growth at 10 µM (HCT-116): 62% | inhibition of growth at 10 µM (KM12): 39% | inhibition of growth at 10 µM (SF-268): 42% | inhibition of growth at 10 µM (SF-539): 42% | inhibition of growth at 10 µM (SNB-75): 64% | inhibition of growth at 10 µM (U-251): 38% | inhibition of growth at 10 µM (LOX IMVI): 64% | inhibition of growth at 10 µM (Malme-3M): 64% | inhibition of growth at 10 µM (CAKI-1): 82% | inhibition of growth at 10 µM (SK-MEL-2): 53% | inhibition of growth at 10 µM (SK-MEL-5): 45% | inhibition of growth at 10 µM (IGROV-1): 72% | inhibition of growth at 10 µM (OVCAR-3): 27% | inhibition of growth at 10 µM (OVCAR-8): 37% | inhibition of growth at 10 µM (PC-3): 39% | inhibition of growth at 10 µM (RXF 393): 55% | inhibition of growth at 10 µM (SN12C): 58% | inhibition of growth at 10 µM (MCF7): 33% | inhibition of growth at 10 µM (MDA-MB-231): 43% | inhibition of growth at 10 µM (Hs-578T): 54% | inhibition of growth at 10 µM (BT-549): 25% | inhibition of growth at 10 µM (T47D): 46% | inhibition of growth at 10 µM (MDA-MB-468): 51% | Activity (NCI/ADR-RES): inactive

Ki (Carbonic anhydrase 1): 2250 nM | Ki (Carbonic anhydrase 9): 31.3 nM | Ki (Carbonic anhydrase 12): 14.2 nM | IC50 [1]: > 12.5 µM | IC50 (CDK9/cyclin T1): > 12.5 µM
SMILES: N#Cc1c(-c2ccc(Cl)cc2)nc2c(/N=N/c3ccc(S(N)(=O)=O)cc3)c(N)nn2c1N
inhibition of growth at 10 µM (K562): 28% | inhibition of growth at 10 µM (MOLT-4): 82% | inhibition of growth at 10 µM (RPMI-8226): 58% | inhibition of growth at 10 µM (HOP-62): 24% | inhibition of growth at 10 µM (HOP-92): 29% | inhibition of growth at 10 µM (NCI-H226): 25% | inhibition of growth at 10 µM (NCI-H460): 21% | inhibition of growth at 10 µM (NCI-H522): 29% | inhibition of growth at 10 µM (HCT-116): 34% | inhibition of growth at 10 µM (KM12): 75% | inhibition of growth at 10 µM (SF-268): 23% | inhibition of growth at 10 µM (SF-539): 25% | inhibition of growth at 10 µM (U-251): 30% | inhibition of growth at 10 µM (CAKI-1): 26% | inhibition of growth at 10 µM (SK-MEL-2): 24% | inhibition of growth at 10 µM (SK-MEL-5): 31% | inhibition of growth at 10 µM (OVCAR-3): 25% | inhibition of growth at 10 µM (OVCAR-8): 25% | inhibition of growth at 10 µM (PC-3): 38% | inhibition of growth at 10 µM (RXF 393): 29% | inhibition of growth at 10 µM (SN12C): 27% | inhibition of growth at 10 µM (MCF7): 51% | inhibition of growth at 10 µM (MDA-MB-231): 52% | inhibition of growth at 10 µM (Hs-578T): 30% | inhibition of growth at 10 µM (BT-549): 35% | inhibition of growth at 10 µM (T47D): 56% | inhibition of growth at 10 µM (MDA-MB-468): 56% | Activity (NCI/ADR-RES): inactive
